Results: ChEMBL document CHEMBL3779767, “Identification of potent and selective MTH1 inhibitors” (Bioorg Med Chem Lett, 2016)
The source made the active and inactive calls. The rule behind the calls is not given here.

Assays:
[1] = tested on: Tyrosine-protein kinase ABL1 (Homo sapiens), P00519 [E255K]; assay: Inhibition of partial length human ABL1 E255K mutant phosphorylation expressed in mammalian system at 1 uM
Outline: (§1)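 Single-point screen within a 97-kinase profiling panel, with the test compound at 1 µM.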

[2] = Permeability across MDCK cells; assay type: ADME, cell-based, Canis lupus familiaris; settings: dog, read-out: permeability
Outline: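 Measured across a confluent MDCK cell monolayer; apparent permeability is reported together with the efflux ratio.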

[3] = tested on: Tyrosine-protein kinase ABL1 (Homo sapiens), P00519 [T315I]; assay: Inhibition of partial length human ABL1 T315I mutant phosphorylation expressed in mammalian system at 1 uM; outline: as §1
[4] = target: Serine/threonine-protein kinase B-raf (Homo sapiens) (UniProt P15056); assay: Inhibition of partial length human BRAF expressed in mammalian system at 1 uM; outline: as §1
[5] = target: Macrophage colony-stimulating factor 1 receptor (Homo sapiens) (UniProt P07333); assay: Inhibition of partial length human CSF1R expressed in bacterial system at 1 uM; outline: as §1
[6] = tested on: Epidermal growth factor receptor (Homo sapiens), P04626+P00533+Q15303+P21860 [L858R]; assay: Inhibition of partial length human EGFR L858R mutant expressed in bacterial system at 1 uM
Outline: (§2)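 Single-concentration screen at 1 µM test concentration, run as part of a commercial binding/activity profiling panel covering 97 kinases.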

[7] = target: Receptor tyrosine-protein kinase erbB-4 (Homo sapiens) (UniProt Q15303); assay: Inhibition of partial length human ERBB4 expressed in bacterial system at 1 uM; outline: as §1
Chain of Receptor tyrosine-protein kinase erbB-4 (Homo sapiens) (Q15303 whole entry): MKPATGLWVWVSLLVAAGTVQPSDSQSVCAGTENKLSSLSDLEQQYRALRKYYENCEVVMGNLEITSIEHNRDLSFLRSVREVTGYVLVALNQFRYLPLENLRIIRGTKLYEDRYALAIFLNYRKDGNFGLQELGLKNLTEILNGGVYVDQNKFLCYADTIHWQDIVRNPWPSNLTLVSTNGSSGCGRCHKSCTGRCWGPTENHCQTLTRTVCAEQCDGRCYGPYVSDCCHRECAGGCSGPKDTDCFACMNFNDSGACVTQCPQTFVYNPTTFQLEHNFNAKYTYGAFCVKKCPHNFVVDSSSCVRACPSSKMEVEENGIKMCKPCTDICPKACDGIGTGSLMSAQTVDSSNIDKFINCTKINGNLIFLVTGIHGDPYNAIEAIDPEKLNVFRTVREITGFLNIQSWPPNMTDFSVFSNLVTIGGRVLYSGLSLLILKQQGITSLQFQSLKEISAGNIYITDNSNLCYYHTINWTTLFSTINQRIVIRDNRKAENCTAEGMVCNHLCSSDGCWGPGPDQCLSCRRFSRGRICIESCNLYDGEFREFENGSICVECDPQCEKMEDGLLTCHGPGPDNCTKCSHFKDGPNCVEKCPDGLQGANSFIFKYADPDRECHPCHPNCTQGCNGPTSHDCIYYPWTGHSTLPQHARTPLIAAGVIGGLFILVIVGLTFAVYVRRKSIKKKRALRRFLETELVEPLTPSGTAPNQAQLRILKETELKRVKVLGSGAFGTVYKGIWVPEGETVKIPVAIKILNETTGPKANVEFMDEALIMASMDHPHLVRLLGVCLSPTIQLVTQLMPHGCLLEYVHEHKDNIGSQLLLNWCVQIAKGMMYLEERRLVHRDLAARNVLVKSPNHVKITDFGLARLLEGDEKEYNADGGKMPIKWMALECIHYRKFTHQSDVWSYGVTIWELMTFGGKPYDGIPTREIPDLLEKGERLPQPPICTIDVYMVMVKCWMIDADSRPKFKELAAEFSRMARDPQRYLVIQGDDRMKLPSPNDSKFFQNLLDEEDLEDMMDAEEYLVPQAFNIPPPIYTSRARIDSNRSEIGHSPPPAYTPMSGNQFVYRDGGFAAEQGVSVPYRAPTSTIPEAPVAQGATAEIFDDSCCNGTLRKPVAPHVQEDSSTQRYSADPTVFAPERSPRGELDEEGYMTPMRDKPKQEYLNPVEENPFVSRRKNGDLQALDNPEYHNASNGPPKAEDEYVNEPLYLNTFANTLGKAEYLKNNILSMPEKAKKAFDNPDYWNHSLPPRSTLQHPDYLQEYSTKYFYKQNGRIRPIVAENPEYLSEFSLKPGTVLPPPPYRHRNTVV

[8] = target: Focal adhesion kinase 1 (Homo sapiens) (UniProt Q05397); assay: Inhibition of partial length human FAK expressed in bacterial system at 1 uM; outline: as §1
[9] = target: Fibroblast growth factor receptor 3 (Homo sapiens) (UniProt P22607); assay: Inhibition of partial length human FGFR3 expressed in bacterial system at 1 uM; outline: as §1
[10] = target: Receptor-type tyrosine-protein kinase FLT3 (Homo sapiens) (UniProt P36888); assay: Inhibition of partial length human FLT3 expressed in bacterial system at 1 uM; outline: as §1
[11] = target: Insulin-like growth factor 1 receptor (Homo sapiens) (UniProt P08069); assay: Inhibition of partial length human IGF1R expressed in bacterial system at 1 uM; outline: as §1
[12] = target: Inhibitor of nuclear factor kappa-B kinase subunit alpha (Homo sapiens) (UniProt O15111); assay: Inhibition of partial length human IKKalpha expressed in mammalian system at 1 uM; outline: as §1
[13] = target: Tyrosine-protein kinase JAK2 (Homo sapiens) (UniProt O60674); assay: Inhibition of partial length human JAK2 JH1 catalytic domain expressed in mammalian system at 1 uM; outline: as §1
[14] = target: Mast/stem cell growth factor receptor Kit (Homo sapiens) (UniProt P10721); assay: Inhibition of partial length human KIT expressed in bacterial system at 1 uM; outline: as §2
Chain of Mast/stem cell growth factor receptor Kit (Homo sapiens) (P10721 whole entry): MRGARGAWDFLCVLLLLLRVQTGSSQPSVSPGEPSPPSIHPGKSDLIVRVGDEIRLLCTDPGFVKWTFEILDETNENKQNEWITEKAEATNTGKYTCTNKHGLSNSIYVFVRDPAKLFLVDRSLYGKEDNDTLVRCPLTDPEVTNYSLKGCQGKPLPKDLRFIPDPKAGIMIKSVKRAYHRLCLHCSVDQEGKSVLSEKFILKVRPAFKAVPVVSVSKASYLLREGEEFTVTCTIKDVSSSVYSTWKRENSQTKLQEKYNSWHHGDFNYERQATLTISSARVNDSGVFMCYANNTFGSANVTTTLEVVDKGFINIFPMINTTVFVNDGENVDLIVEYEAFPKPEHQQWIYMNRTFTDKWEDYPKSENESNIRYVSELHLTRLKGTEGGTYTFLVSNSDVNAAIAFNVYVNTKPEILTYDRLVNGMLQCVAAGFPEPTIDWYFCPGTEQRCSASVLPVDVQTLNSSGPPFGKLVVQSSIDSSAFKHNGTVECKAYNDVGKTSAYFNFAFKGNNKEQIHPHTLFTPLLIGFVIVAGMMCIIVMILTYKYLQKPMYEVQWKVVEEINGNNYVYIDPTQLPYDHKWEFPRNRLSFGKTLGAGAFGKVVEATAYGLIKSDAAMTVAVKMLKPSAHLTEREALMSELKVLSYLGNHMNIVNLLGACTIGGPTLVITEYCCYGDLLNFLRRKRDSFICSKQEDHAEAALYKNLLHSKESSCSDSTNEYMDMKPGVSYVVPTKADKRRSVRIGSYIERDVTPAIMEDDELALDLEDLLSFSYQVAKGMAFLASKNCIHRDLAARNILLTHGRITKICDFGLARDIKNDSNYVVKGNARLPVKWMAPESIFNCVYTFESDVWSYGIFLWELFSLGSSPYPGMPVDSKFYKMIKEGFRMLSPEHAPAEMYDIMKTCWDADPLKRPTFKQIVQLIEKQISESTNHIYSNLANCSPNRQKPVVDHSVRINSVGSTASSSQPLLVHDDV

[15] = target: Serine/threonine-protein kinase STK11 (Homo sapiens) (UniProt Q15831); assay: Inhibition of partial length human LKB1 expressed in bacterial system at 1 uM; outline: as §1
[16] = target: Hepatocyte growth factor receptor (Homo sapiens) (UniProt P08581); assay: Inhibition of partial length human MET expressed in bacterial system at 1 uM
Chain of Hepatocyte growth factor receptor (Homo sapiens) (P08581 whole entry): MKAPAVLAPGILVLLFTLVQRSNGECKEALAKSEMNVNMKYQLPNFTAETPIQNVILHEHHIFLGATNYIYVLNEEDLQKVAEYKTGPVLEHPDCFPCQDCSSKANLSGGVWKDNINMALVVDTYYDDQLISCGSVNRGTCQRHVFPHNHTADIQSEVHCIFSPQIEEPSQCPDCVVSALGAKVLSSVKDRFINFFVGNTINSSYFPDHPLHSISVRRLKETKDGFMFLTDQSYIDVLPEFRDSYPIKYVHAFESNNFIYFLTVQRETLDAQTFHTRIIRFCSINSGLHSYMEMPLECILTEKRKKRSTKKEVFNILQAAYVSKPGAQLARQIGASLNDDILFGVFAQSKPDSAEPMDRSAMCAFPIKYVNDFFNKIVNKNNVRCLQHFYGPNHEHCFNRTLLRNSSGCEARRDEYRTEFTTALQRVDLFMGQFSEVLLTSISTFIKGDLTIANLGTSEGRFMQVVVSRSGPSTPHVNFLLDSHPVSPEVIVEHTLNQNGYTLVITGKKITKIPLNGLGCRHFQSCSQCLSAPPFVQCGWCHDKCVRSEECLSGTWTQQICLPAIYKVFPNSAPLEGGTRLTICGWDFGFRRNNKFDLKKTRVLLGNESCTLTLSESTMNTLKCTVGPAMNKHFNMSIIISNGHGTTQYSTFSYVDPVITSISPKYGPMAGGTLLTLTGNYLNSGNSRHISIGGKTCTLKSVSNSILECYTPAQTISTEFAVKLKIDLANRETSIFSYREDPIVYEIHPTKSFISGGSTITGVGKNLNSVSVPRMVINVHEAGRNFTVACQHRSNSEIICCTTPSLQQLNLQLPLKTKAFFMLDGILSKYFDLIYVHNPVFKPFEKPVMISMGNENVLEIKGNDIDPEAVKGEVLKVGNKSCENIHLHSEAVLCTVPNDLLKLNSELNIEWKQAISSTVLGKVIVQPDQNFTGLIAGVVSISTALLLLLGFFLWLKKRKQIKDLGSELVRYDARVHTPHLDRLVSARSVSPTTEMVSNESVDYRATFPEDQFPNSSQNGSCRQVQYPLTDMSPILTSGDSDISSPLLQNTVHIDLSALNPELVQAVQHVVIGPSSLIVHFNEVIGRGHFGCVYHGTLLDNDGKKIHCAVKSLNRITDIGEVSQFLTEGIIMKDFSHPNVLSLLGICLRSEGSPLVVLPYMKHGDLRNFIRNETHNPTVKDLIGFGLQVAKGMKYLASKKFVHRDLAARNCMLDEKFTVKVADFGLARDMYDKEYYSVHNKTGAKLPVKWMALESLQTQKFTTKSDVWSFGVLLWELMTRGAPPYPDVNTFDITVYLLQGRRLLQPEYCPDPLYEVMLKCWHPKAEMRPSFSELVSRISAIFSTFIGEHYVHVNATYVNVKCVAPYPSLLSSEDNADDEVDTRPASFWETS
Outline: (§3)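 Single-concentration screen across a panel of 97 kinases, with the test compound at 1 uM.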

[17] = target: Mitogen-activated protein kinase kinase kinase 9 (Homo sapiens) (UniProt P80192); assay: Inhibition of partial length human MLK1 expressed in bacterial system at 1 uM; outline: as §3
[18] = target: Phosphatidylinositol 4-phosphate 3-kinase C2 domain-containing subunit beta (Homo sapiens) (UniProt O00750); assay: Inhibition of partial length human PIK3C2beta expressed in mammalian system at 1 uM; outline: as §3
[19] = target: Phosphatidylinositol 4,5-bisphosphate 3-kinase catalytic subunit alpha isoform (Homo sapiens) (UniProt P42336); assay: Inhibition of partial length human PIK3Calpha expressed in mammalian system at 1 uM; outline: as §3
[20] = target: Phosphatidylinositol 4,5-bisphosphate 3-kinase catalytic subunit gamma isoform (Homo sapiens) (UniProt P48736); assay: Inhibition of partial length human PIK3Cgamma expressed in mammalian system at 1 uM; outline: as §3
[21] = target: Serine/threonine-protein kinase pim-1 (Homo sapiens) (UniProt P11309); assay: Inhibition of partial length human PIM1 expressed in bacterial system at 1 uM; outline: as §3
[22] = target: cAMP-dependent protein kinase catalytic subunit alpha (Homo sapiens) (UniProt P17612); assay: Inhibition of partial length human PKACalpha expressed in bacterial system at 1 uM; outline: as §3
[23] = target: NUAK family SNF1-like kinase 2 (Homo sapiens) (UniProt Q9H093); assay: Inhibition of partial length human SNARK expressed in mammalian system at 1 uM; outline: as §3
Chain of NUAK family SNF1-like kinase 2 (Homo sapiens) (Q9H093 whole entry): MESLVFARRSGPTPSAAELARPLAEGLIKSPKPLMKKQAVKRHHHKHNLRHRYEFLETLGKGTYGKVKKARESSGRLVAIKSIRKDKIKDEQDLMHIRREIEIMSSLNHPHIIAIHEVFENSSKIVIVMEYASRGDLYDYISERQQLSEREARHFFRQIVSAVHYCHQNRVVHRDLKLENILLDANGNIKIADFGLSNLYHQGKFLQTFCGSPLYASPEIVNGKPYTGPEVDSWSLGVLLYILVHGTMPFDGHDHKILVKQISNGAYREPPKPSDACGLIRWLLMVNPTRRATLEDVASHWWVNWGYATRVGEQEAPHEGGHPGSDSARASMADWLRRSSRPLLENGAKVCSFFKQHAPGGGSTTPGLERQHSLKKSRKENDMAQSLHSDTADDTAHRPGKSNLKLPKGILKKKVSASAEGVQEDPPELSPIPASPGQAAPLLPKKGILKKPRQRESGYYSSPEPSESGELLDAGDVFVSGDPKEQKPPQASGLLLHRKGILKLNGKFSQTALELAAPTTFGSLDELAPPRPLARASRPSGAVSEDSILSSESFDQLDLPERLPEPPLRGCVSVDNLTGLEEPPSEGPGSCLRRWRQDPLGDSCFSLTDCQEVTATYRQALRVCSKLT

[24] = target: TGF-beta receptor type-1 (Homo sapiens) (UniProt P36897); assay: Inhibition of partial length human TGFBR1 expressed in bacterial system at 1 uM; outline: as §3
[25] = target: High affinity nerve growth factor receptor (Homo sapiens) (UniProt P04629); assay: Inhibition of partial length human TRKA expressed in mammalian system at 1 uM; outline: as §3
Chain of High affinity nerve growth factor receptor (Homo sapiens) (P04629 33-796 limits assumed): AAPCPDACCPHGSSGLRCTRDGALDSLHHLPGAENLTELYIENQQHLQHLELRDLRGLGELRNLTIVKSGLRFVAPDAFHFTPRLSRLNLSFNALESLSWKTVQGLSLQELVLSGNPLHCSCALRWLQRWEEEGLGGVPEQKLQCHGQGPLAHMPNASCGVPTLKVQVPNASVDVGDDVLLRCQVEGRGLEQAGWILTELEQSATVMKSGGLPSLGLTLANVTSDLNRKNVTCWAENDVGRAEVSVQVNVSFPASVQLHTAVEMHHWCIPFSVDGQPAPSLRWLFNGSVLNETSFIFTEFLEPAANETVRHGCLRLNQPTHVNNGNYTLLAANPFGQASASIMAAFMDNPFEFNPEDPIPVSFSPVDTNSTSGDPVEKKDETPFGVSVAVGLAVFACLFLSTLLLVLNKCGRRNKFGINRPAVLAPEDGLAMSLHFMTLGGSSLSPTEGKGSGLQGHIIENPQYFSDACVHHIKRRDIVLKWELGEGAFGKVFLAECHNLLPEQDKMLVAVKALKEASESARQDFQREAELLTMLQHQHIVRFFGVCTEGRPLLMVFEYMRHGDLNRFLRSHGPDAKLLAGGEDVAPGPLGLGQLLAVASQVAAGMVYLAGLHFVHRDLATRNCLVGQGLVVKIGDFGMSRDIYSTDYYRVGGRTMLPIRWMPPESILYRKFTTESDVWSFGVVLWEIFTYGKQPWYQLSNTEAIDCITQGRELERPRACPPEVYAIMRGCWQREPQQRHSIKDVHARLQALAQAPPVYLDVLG

[26] = target: Testis-specific serine/threonine-protein kinase 1 (Homo sapiens) (UniProt Q9BXA7); assay: Inhibition of partial length human TSSK1B expressed in bacterial system at 1 uM; outline: as §3
[27] = target: Serine/threonine-protein kinase ULK2 (Homo sapiens) (UniProt Q8IYT8); assay: Inhibition of partial length human ULK2 expressed in mammalian system at 1 uM; outline: as §3
[28] = target: Vascular endothelial growth factor receptor 2 (Homo sapiens) (UniProt P35968); assay: Inhibition of partial length human VEGFR2 expressed in mammalian system at 1 uM; outline: as §3
[29] = Half life in mouse liver microsomes; assay type: ADME
Outline: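 Incubated with human or mouse liver microsomes; the read-out was intrinsic clearance alongside half-life, given in hours.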

[30] = Half life in rat plasma; assay type: ADME, cell-free
Outline: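 Plasma stability was measured in human and rat plasma, with half-life reported in hours.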

[31] = tested on: NCI-H358; assay: Antiproliferative activity against human NCI-H358 cells assessed as change in phenotypic response measured after prolonged treatment; assay type: functional, cell-based
[32] = tested on: A549; assay: Antiproliferative activity against human A549 cells assessed as change in phenotypic response measured after prolonged treatment; assay type: functional, cell-based
[33] = tested on: HeLa; assay: Antiproliferative activity against human HeLa cells assessed as change in phenotypic response measured after prolonged treatment; assay type: functional, cell-based
[34] = tested on: HCT-116; assay: Antiproliferative activity against human HCT116 cells assessed as change in phenotypic response measured after prolonged treatment; assay type: functional, cell-based
[35] = tested on: NCI-H460; assay: Antiproliferative activity against human NCI-H460 cells assessed as change in phenotypic response up to 50 uM; assay type: functional, cell-based
[36] = tested on: HeLa; assay: Antiproliferative activity against human HeLa cells assessed as change in phenotypic response up to 50 uM; assay type: functional, cell-based
[37] = tested on: BJ; assay: Cytotoxicity against human BJ cells assessed as change in phenotypic response measured after prolonged treatment; assay type: cell-based
[38] = tested on: HMEC; assay: Cytotoxicity against human HMEC cells assessed as change in phenotypic response measured after prolonged treatment; assay type: cell-based
[39] = tested on: MRC5; assay: Cytotoxicity against human MRC5 cells assessed as change in phenotypic response measured after prolonged treatment; assay type: cell-based
[40] = tested on: UOK 262; assay: Antiproliferative activity against human UOK 262 cells assessed as change in phenotypic response measured after prolonged treatment; assay type: functional, cell-based
[41] = tested on: NCI-H358; assay: Antiproliferative activity against human NCI-H358 cells assessed as change in phenotypic response up to 50 uM; assay type: functional, cell-based

## Cc1cnc(N)nc1OCC(C)(C)CO
[1]
  inhibition: inactive
[2]
  Papp: 32 ×10⁻⁶ cm/s
[3]
  inhibition: inactive
[4]
  inhibition: inactive
[5]
  inhibition: inactive
[6]
  inhibition: inactive
[7]
  inhibition: inactive
[8]
  inhibition: inactive
[9]
  inhibition: inactive
[10]
  inhibition: inactive
[11]
  inhibition: inactive
[12]
  inhibition: inactive
[13]
  inhibition: inactive
[14]
  inhibition: inactive
[15]
  inhibition: inactive
[16]
  inhibition: inactive
[17]
  inhibition: inactive
[18]
  inhibition: inactive
[19]
  inhibition: inactive
[20]
  inhibition: inactive
[21]
  inhibition: inactive
[22]
  inhibition: inactive
[23]
  inhibition: inactive
[24]
  inhibition: inactive
[25]
  inhibition: inactive
[26]
  inhibition: inactive
[27]
  inhibition: inactive
[28]
  inhibition: inactive
[29]
  half-life: 1.5 h
[30]
  half-life: 86 h
[31]
  Activity: inactive
[32]
  Activity: inactive
[33]
  Activity: inactive
[34]
  Activity: inactive
[35]
  Activity: inactive
[36]
  Activity: inactive
[37]
  Activity: Non-toxic
[38]
  Activity: Non-toxic
[39]
  Activity: Non-toxic
[40]
  Activity: inactive
[41]
  Activity: inactive
